High-throughput results as filed in PubChem BioAssay.
MsrA inhibitor = bovine MsrA inhibition; inhibition, % at 15.5 µM; 360,000 compounds, 0.75% hits; purified bovine MsrA, absorbance read-out; in the data active = inhibition above about 4.5%;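 note: 0% = vehicle wells with enzyme and 100% = reference inhibitor wells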
NR2E3 ag-1 = human photoreceptor-specific nuclear receptor agonism | 360,000 compounds, 0.35% hits | Q9Y5X4 | inhibition of corepressor binding, % at 3.98 µM | CHO-S Gal4-NCOR/VP16-NR2E3 two-hybrid, luciferase;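 active = inhibition above the mean of all tested compounds plus 3 SD, cut at about 70% in these data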;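 note: 0% = DMSO with NR2E3 transfected cells and 100% = cells lacking NR2E3 construct; higher means lower luciferase signal from less NR2E3 corepressor binding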
Target sequence (Q9Y5X4 whole entry, looked up, the tested form may be a part): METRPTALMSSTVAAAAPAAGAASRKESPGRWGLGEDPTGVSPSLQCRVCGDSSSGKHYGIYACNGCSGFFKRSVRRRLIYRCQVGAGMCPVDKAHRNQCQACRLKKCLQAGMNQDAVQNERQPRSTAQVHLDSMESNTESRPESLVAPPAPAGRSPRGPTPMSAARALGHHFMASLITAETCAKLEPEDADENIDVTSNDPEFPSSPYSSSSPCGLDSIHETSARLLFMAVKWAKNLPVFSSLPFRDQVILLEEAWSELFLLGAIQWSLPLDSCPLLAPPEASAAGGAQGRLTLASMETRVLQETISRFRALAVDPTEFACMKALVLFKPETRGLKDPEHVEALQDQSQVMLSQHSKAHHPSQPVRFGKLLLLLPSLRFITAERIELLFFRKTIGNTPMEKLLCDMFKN
NadD block = blocks S. aureus nicotinate mononucleotide adenylyltransferase; purified NadD enzyme, colorimetric absorbance read-out; inhibition, % at 20 µM; 360,000 compounds, 0.78% hits; in the data active = inhibition above about 26%
bovine MsrA act = activates bovine MsrA enzyme | activation, % at 10.6 µM | 360,000 compounds, 0.3% hits | purified bovine MsrA, absorbance read-out; in the data active = activation above about 7.5%;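 note: 0% = vehicle and 100% = reference activator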
NR2E3 ag-2 = NR2E3 (human) agonism; Q9Y5X4; GST-NR2E3/biotin-RetCOR TR-FRET, 1536-well; inhibition of corepressor binding, % at 4.78 µM; 320,000 compounds, 0.12% hits; AID 2300;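 active = percent inhibition above the cutoff of mean plus 3 SD of all tested compounds, set per screening campaign, cut at about 20% in these data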;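 note: 0% = DMSO wells and 100% = biotin wells as full block of FRET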
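Assay system: NR2E3–RetCOR corepressor complex. Quantity: 1.35 nM GST-NR2E3. Buffer or medium: pH 7.5 Tris-based buffer. Reagent: biotinylated RetCOR corepressor at 7 nM final. Schedule: 5 h at 4 °C. Detection: TR-FRET, emission read at 617 and 671 nm. Replicates: one well per compound, singlicate testing.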
GalR3 antagonist = blocks the human galanin receptor 3; O60755; HEK293 GalR3-CNG cAMP membrane potential fluorescence; galR3 body fused to GalR1 C-terminus; inhibition, % at 3 µM; 360,000 compounds, 0.44% hits;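 active = inhibition above the screen-wide average plus 3 SD, cut at about 13% in these data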;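 note: forskolin and galanin both at EC90 stimulate the cells; cAMP rise reported by CNG channel membrane potential dye signal; 0% = forskolin plus galanin with DMSO and 100% = forskolin alone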
Target sequence (O60755 1-299 limits assumed): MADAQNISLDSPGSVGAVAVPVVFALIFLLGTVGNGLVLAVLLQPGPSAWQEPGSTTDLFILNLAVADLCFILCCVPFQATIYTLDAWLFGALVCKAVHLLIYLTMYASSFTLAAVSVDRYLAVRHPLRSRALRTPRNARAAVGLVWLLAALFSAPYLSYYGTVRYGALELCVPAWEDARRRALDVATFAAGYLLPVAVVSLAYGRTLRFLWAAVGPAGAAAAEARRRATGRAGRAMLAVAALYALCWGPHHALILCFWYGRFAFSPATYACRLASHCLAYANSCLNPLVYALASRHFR
GalR3 conf = confirmation of human galanin receptor 3 antagonists; shares compounds with GalR3 antagonist; HEK293 GalR3 CNG cAMP biosensor, membrane potential fluorescence; galR3 fused to GalR1 carboxy tail; challenged with forskolin and galanin at EC90; inhibition, % at 3 µM; 1,600 compounds, 59% hits; AID 652245;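 active = inhibition above the primary screen's cutoff, the mean inhibition of all screened compounds plus 3 SD, cut at about 13% in these data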;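 note: 0% = forskolin plus galanin and 100% = forskolin alone with DMSO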
CNG parental = acts as nonspecific agonist in parental HEK-CNG cells | HEK293-CNG parental cells, cAMP membrane potential fluorescence; normalised: DMSO wells 0%, forskolin wells 100% | AID 652268 | activation, % at 3 µM | 1,600 compounds, 10% hits | shares compounds with GalR3 antagonist; in the data active = activation above about 1.3%
Active calls of the source: *; nt = no result shown. Hits are enriched below; roughly 2.5% of the tested compounds scored in any of these assays.

SMILES | MsrA inhibitor | NR2E3 ag-1 | NadD block | bovine MsrA act | NR2E3 ag-2 | GalR3 antagonist | GalR3 conf | CNG parental
Cn1c(N)c(C(=O)COC(=O)CC(NC(=O)c2ccccc2Cl)c2ccccc2)c(=O)n(C)c1=O (stereo not given) | 2 | 3 | -4 | 0 | 7 | 14* | -4 | 0
CCC1Nc2ncnc(N3CCN(c4ccccc4)CC3)c2N(Cc2ccc(Br)cc2)C1=O (stereo not given) | 0 | -7 | 10 | -3 | -1 | -9 | nt | nt
O=C(NCc1cccc(C(F)(F)F)c1)c1cccc2c1C(=O)c1ccc(N3CCC(Cc4ccccc4)CC3)cc1S2(=O)=O | nt | -10 | 23 | -1 | nt | nt | nt | nt
CC(C)(C)c1ccc(C(=O)Nc2ccc(Oc3cccnc3)nc2)cc1 | 1 | -13 | 2 | -2 | 0 | 111* | 114* | 0
CC1CCC(NC(=O)c2ccc3snnc3c2)CC1 (stereo not given) | 2 | -40 | -6 | -5 | -3 | 0 | nt | nt
CCc1ccc(C(=O)CSc2ncn[nH]2)cc1 | 0 | -64 | -4 | 1 | -4 | 54* | 22* | 0
CC(C)N(Cc1nccn1C)C(=O)c1cc(COc2ccc3ncccc3c2)on1 | 0 | 15 | 7 | -3 | 0 | -10 | nt | nt
O=c1cc(-c2ccccc2)nc(SCCOc2ccccc2Cl)[nH]1 | 1 | -29 | 0 | -2 | -1 | 13* | 1 | 1
O=C(c1cccnc1)N1CCN(C(=O)c2cccc(Cl)c2)CC1 | -1 | 0 | 3 | 0 | 3 | -8 | nt | nt
Cc1c(C#N)c(N)nc2c3c(sc12)NC(=O)CC3c1ccc(Cl)cc1 (stereo not given) | 1 | 16 | 5 | -2 | -1 | 25* | 48* | 0
Cc1cn(-c2cccnc2)c(C)c1CNC[C@H]1O[C@@H](n2cnc3c(N)ncnc32)[C@H](O)[C@@H]1O | 1 | -17 | 3 | -1 | nt | -6 | nt | nt
O=C(O)c1ccc(-c2nnc(-c3ccccc3)o2)cc1 | -2 | -93 | 2 | -3 | 3 | -11 | nt | nt
COC(=O)c1c(C)[nH]c(O)c1C=Nc1ccc(C(C)C)cc1 | 1 | -24 | -3 | -1 | 1 | -3 | nt | nt
O=c1c2ccccc2nc(COc2ccccc2)n1/N=C/c1ccco1 | 1 | -44 | -4 | -5 | -1 | -3 | nt | nt
Cc1oc(-c2ccc(Cl)cc2)nc1CS(=O)CC(=O)NCCCN1CCN(Cc2ccccc2)CC1 (stereo not given) | 0 | 43 | -8 | -2 | 2 | 69* | 110* | 2.0*
COc1ccc(C(=O)N2CCN(c3ccc([N+](=O)[O-])c(NCCc4ccc(OC)c(OC)c4)c3)CC2)cc1 | -1 | 24 | -3 | -3 | -1 | 24* | 92* | 0
O=C(CNCc1ccc(F)cc1)Nc1ccccc1[N+](=O)[O-] | 1 | -7 | -3 | -1 | 0 | 24* | 10 | 0
Cc1ccccc1OCCn1cc(C(=S)N2CCCC2)c2ccccc21 | 2 | -12 | 0 | -3 | -2 | -4 | nt | nt
COC(=O)c1ccc(COC(=O)c2cc3ccccc3oc2=O)cc1 | 1 | -2 | -6 | -2 | -2 | 1 | nt | nt
O=C1OC(c2cccs2)=N/C1=C/c1ccc(-c2cccc(C(=O)O)c2)o1 | 4 | -48 | 9 | -5 | nt | -4 | nt | nt
COC(=O)C1=C[C@@H](C(=O)OC)[C@@H]2C3=C(C(=O)C2(C)C)[C@H](c2ccccc2)[C@@H]2C(=O)N(C)C(=O)[C@@H]2[C@@H]3C1 | 1 | 6 | -4 | -1 | 4 | 6 | nt | nt
CC(C)(C)N1C(=O)[C@H]2[C@@H](c3ccc(Br)cc3)N3C(=O)N(c4ccccc4)C(=O)[C@@]3(Cc3ccccc3)[C@H]2C1=O | -1 | 5 | 5 | -2 | 1 | nt | 2 | -1
COc1ccc(NS(=O)(=O)c2cccc(C(=O)NCC3(N(C)C)CCCCC3)c2)cc1 | -1 | -19 | -7 | -4 | -2 | -2 | nt | nt
Cc1ccc(S(=O)(=O)NCc2cccnc2)s1 | -2 | -11 | 3 | -3 | 1 | 13* | 3 | 0
Cc1ccc(S(=O)(=O)NCc2ccccc2)s1 | 1 | -45 | 5 | -2 | 0 | -5 | nt | nt
SMILES | MsrA inhibitor | NR2E3 ag-1 | NadD block | bovine MsrA act | NR2E3 ag-2 | GalR3 antagonist | GalR3 conf | CNG parental
Cc1nc(N2N=C(c3ccc(Cl)cc3)CC2c2ccco2)sc1C(=O)N(C)C (stereo not given) | 2 | -78 | 10 | -4 | 4 | 21* | 7 | 1
O=C(c1cccc(S(=O)(=O)N2CCN(c3ccccc3)CC2)c1)N1CCCC(C(F)(F)F)C1 (stereo not given) | 0 | 5 | -1 | -3 | 0 | -4 | nt | nt
CCCOc1nc2ccccc2cc1/C=C/C(=O)O | 2 | -12 | -1 | -3 | 0 | 14* | 6 | 1
O=C(Nc1cccc(C(=O)O)c1)/C(=C/c1cccc([N+](=O)[O-])c1)NC(=O)c1cccc(Br)c1 | 0 | -3 | 4 | -9 | 2 | -5 | nt | nt
COC(=O)c1[nH]c2ccccc2c1NC(=O)CN1CCN(C/C=C/c2ccccc2)CC1 | -1 | 24 | 5 | -6 | -1 | -5 | nt | nt
CSc1ccc(C#N)cc1NC(=O)c1ccccc1C | 2 | -24 | 0 | -4 | 3 | 15* | 13* | 0
OCCOCCn1c(C(CO)Nc2nc(-c3ccc(Cl)cc3)cs2)nc2ccccc21 (stereo not given) | 0 | -5 | 4 | -1 | 7 | 0 | nt | nt
COC(=O)C1(C)CCc2c(ccc3ccccc23)C1=O (stereo not given) | -1 | -45 | -1 | 1 | nt | -7 | nt | nt
COc1ccc(-c2c3c(=O)n(C)c(=O)n(C)c3cn2-c2cc(OC)ccc2OC)cc1 | 2 | 5 | -3 | -5 | 3 | 18* | 20* | 0
COc1cccc(/C=N/NC(=S)Nc2cccnc2)c1 | 3 | -83 | -1 | -2 | 0 | -3 | nt | nt
N#Cc1c(N)nc2c3c(sc(=N)c2c1N)NC(=O)CC3c1ccccc1 (stereo not given) | 0 | -13 | 4 | -4 | 8 | 22* | 25* | 0
CCN1CCN(C(=O)c2cc(COc3ccc4ncccc4c3)on2)CC1 | 0 | 36 | -2 | -2 | 1 | -5 | nt | nt
O=C(COC(=O)c1cccc(O)c1)NCc1ccc2c(c1)OCO2 | 0 | 11 | -3 | -3 | 0 | -8 | nt | nt
CCn1c(C)c(C)c2cc(C(=O)NCCCN3CCN(C)CC3)ccc21 | 1 | -9 | 1 | 2 | 1 | -9 | nt | nt
CC(=O)/C=C/n1c(=S)oc2ccccc21 | 3 | nt | nt | nt | 2 | 15* | 2 | 1.6*
COc1ccc(CNC(=O)CN(C(=O)CCC(=O)Nc2ccccn2)c2cccc(C)c2)cc1 | 2 | -32 | -2 | -2 | -1 | 13* | 30* | 1.3*
